# Data taken from paper PMC10841594 (Cell chemical biology, 2023).
# Key:
# [1] = test system: ferroportin; assay: Immunohistochemical staining for ferroportin; assay type: in vivo, mouse; details: for ferroportin staining in liver vs untreated controls: livers of the mice imaged with FeAL-1
# Method in brief: (§1)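 Tissues fixed in 4% paraformaldehyde, paraffin-embedded and cut into 4-µm sections. Liver, heart and tumor sections stained with anti-4-HNE (1:500) or anti-ferroportin (1:500). Liver and heart came from imaged mice: untreated, hepcidin 50 µg/mouse/day for 3 days, or doxorubicin 10 mg/kg IP once 5 days prior. Staining intensity quantified by IHC Profiler in ImageJ (liver/heart n=3 per condition).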
# [2] = test system: 4-hydroxynonenal (4-HNE); assay: Immunohistochemical staining for 4-HNE; assay type: in vivo, mouse
# Method in brief: as §1
# [3] = test system: non-heme iron; details: DOX-treated mice, ex vivo methodology ref 16; cited from earlier work
# [4] = Cell-free metal selectivity assay; assay type: biochemical
# [5] = test system: FC1245 tumors; assay: Dual-reporter orthotopic PDA xenograft imaging with FeAL-1; assay type: in vivo, mouse
# [6] = UPLC-MS Fe2+-fragmentation assay
# Method in brief: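 Test compound at 40 µM final in 50 mM Tris-HCl pH 7.4/DMSO (9:1) with sodium ascorbate and ascorbic acid, each 2 mM final. Held 1 min at 37 °C, then sampled as the hemin-free control. Hemin added to 400 µM final and the mixture stirred at 37 °C. Aliquots taken at set time points over 62 min and analysed by UPLC-MS with UV at 303 nm.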
# [7] = test system: MIA PaCa-2 tumors; assay: Dual-reporter orthotopic PDA xenograft imaging with FeAL-1; assay type: in vivo, mouse
# [8] = test system: MiaPaca2-luc cells; assay: Cellular assay comparing FeAL-1 and ICL-1 response; assay type: cell-based, human; details: 20 μM probe, FAC 2 hours, imaged after 15 min
# [9] = Storage stability of FeAL-1 powder; assay type: physicochemical; details: stored as a powder at −20 °C under argon
# [10] = Pharmacokinetic study, plasma LC-MS/MS; assay type: in vivo, C57BL6 mice; details: C57BL/6, mouse, ip, 20 mg/kg
# Method in brief: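 Healthy C57BL/6 mice received a single IP dose at 20 mg/kg (2.5 mL/kg; 15 mice per group). Composite plasma sampling, n=3 per timepoint: orbital bleed under isoflurane at 5, 10, 15, 30 and 45 min, then terminal vena cava bleed under CO2 at 1, 2, 3, 4 and 7 h. Blood collected into EDTA and centrifuged to plasma.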
# [11] = test system: SW-1990-luc cells; assay: Cellular assay comparing FeAL-1 and ICL-1 response; assay type: cell-based, human; details: 20 μM probe, FAC 2 hours, imaged after 15 min
# [12] = test system: luciferase-expressing PDA and colon cancer cell lines; assay: Cellular bioluminescence assays with FAC, BPY or hepcidin pre-treatment; assay type: cell-based
# Method in brief: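 Cells stably expressing firefly/Renilla luciferase (lentiviral, puromycin-selected) in DMEM with 10% FBS, plated to reach 75% confluence and assayed two days after plating. Serum-free DMEM with FAC for 60 min at 37 °C, optionally BPY for 30 min. Hepcidin-25 (1, 2, 4 µg/mL) given 16 h beforehand. Probe at 75 µM in Ca/Mg-free HBSS for 25 min, IVIS imaging at 30 min. D-luciferin (25 µM, 5 min) control.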
# [13] = test system: SW1990 tumors; assay: Dual-reporter orthotopic PDA xenograft imaging with FeAL-1; assay type: in vivo, mouse
# [14] = untreated tumor-bearing mice, FeAL-1 36 mg/kg IP
# [15] = hepcidin 50 μg/mouse for three days
molecule,measurement,setting,value
"COc1cccc2c1C(=O)c1c(O)c3c(c(O)c1C2=O)C[C@@](O)(C(=O)CO)C[C@@H]3O[C@H]1C[C@H](N)[C@H](O)[C@H](C)O1 [DOX, doxorubicin]",ferroportin staining in liver vs untreated controls,[1],reduced ferroportin staining
same,4-HNE staining in heart tissue vs untreated controls,[2],increased 4-HNE staining
same,4-HNE staining in liver vs control group,[2],increased staining for 4-HNE
same,"elevation of non-heme iron in liver, spleen, kidneys and blood",[3],≤ 2 fold
O=C(O)[C@H]1CSC(c2nc3ccc(O)cc3s2)=N1 [D-luciferin],luminescent response of D-luciferin with increasing Fe^2+,"[4]; control experiment, D-luciferin instead of FeAL-1",not affected by increasing concentrations of Fe^2+
"CN(CCN(C)C(=O)O[C@@H]1CCC[C@]2(C1)OOC1(O2)C2CC3CC(C2)CC1C3)C(=O)Oc1ccc2nc(C3=N[C@@H](C(=O)O)CS3)sc2c1 (stereo partly drawn) [FeAL-1, (S)-2-(6-(((2-(((((R,R)-dispiro[adamantane-2,3’-[1,2,4]trioxolane-5’,1’’-cyclohexan]-3’’-yl)oxy)carbonyl)(methyl)amino)ethyl)(methyl)carbamoyl)oxy)benzo[d]thiazol-2-yl)-4,5-dihydrothiazole-4-carboxylic acid]",normalized FeAL-1 Fluc/Rluc response,[5]; [14],~ 0.7
same,stability in assay media lacking hemin,[6]; control without hemin,stable in assay media lacking hemin
same,time point by which FeAL-1 is completely consumed,"[6]; reaction media containing ferrous hemin, 37 °C",≤ 1 min
same,time point at which released D-luciferin is detected,"[6]; reaction media containing ferrous hemin, second time point",12 min
same,normalized FeAL-1 Fluc/Rluc response,[7]; [14],~ 2.1
same,normalized luminescence signal in tumor relative to healthy liver,[7]; vs livers of non-tumor bearing mice,~ 10 fold
same,iron-dependent luminescent response compared with ICL-1,[8],stronger iron-dependent luminescent response from FeAL-1 than from ICL-1
same,stability on storage,[9],stable over several months
same,Cmax,[10],5.91 µM
same,Tmax,[10],1 h
same,iron-dependent luminescent response compared with ICL-1,[11],stronger iron-dependent luminescent response from FeAL-1 than from ICL-1
same,luminescence response with Fe^2+ as ferrous ammonium sulfate (FAS),"[4]; 2.5 μM FeAL-1, 2 hours incubation, then 10 μg/mL luciferase",robust luminescence response
same,bioluminescent signal in response to FAC supplementation,[12]; larger panel of cell lines,robust bioluminescent signal
same,bioluminescence response with BPY iron chelator treatment,[12]; with or without FAC,expected reduction in bioluminescence response
same,normalized FeAL-1 Fluc/Rluc response,[13]; [14],~ 1.7
"hepcidin: hepatic peptide hormone, negative regulator of the iron export protein ferroportin",effect of hepcidin treatment on tumor LIP,[5]; [15],measurably increased LIP in FC1245 tumors
same,tumoral ferroportin expression vs untreated control animal,"[1]; FC1245 tumors, single comparison",decreased tumoral ferroportin expression
same,ferroportin staining in liver vs untreated controls,[1],reduced ferroportin staining
same,FeAL-1 Fluc/Rluc response after hepcidin pre-treatment,[7]; [15],~ 5
same,"FeAL-1 Fluc/Rluc response, hepcidin-treated vs untreated controls",[7]; [15],2–3 fold
same,"4-HNE staining of tumors, treated vs untreated controls",[2]; FC1245 tumors,not significantly different
same,4-HNE staining in heart tissue vs untreated controls,[2],"but not hepcidin-treated mice, showed increased 4-HNE staining"
same,4-HNE staining in liver vs control group,[2],increased staining for 4-HNE
same,effect of hepcidin pre-treatment on FeAL-1 signal,"[12]; hepcidin 1, 2 and 4 μg/mL, 16 hours, FeAL-1 75 μM",corresponding increase in FeAL-1 signal across all cell lines
same,FeAL-1 Fluc/Rluc response after hepcidin pre-treatment,[13]; [15],~ 5
same,"FeAL-1 Fluc/Rluc response, hepcidin-treated vs untreated controls",[13]; [15],2–3 fold
